A short description of test [1]: OD615 S. cerevisiae growth inhibition, permissive medium, pilot counter-assay, permissive growth control for S. cerevisiae lifespan shortening project (AID 705;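 active means growth inhibition above 25% in both replicates, a cutoff set 3 SD above the mean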). The following applies: OD615, 24 h, at 10 µM, active compounds read high. The gist of the method:
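Material: engineered DeaD yeast; compound dosing: one dose 10 µM, DMSO 0.25% final; measure: yeast growth inhibition indicated by reduced 24 h OD615; detection: OD615 turbidity read; incubation: cells pre-grown 4 h, then 24 h compound exposure, 30 °C humidified; medium: permissive synthetic complete medium with raffinose and galactose carbon sources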

The nature of test [2]: Restrictive medium S. cerevisiae growth inhibition, OD615, pilot screen of yeast lifespan reduction project, restrictive growth control (AID 706;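 active means growth inhibition above a set limit, 3 SD over mean compound inhibition, in both replicates, cut at about 43% in these data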;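 further: modified DeaD lifespan yeast strain shifted to restrictive glucose medium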). The following applies: OD615, 48 h, at 10 µM, active compounds read high. Put shortly:
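material = engineered S. cerevisiae DeaD strain | medium = glucose-based CSMM-D restrictive medium | times = 4 h pre-incubation, 48 h exposure at 30 °C | technique = OD615 absorbance reading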

Test [3] is described as follows: viability gain of MRP-1-high H69AR cells under doxorubicin, pilot screen, MRP-1 activator project, CellTiter-Glo, duplicate (AID 807;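 active means viability increase at or above a cutoff of the median across tested compounds plus 3 SD, cut at about 8.5% in these data, passing the limit was not always enough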;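 further: compound pretreatment 18-22 h then 72 h combined with doxorubicin; 0% = doxorubicin alone and 100% = vehicle without doxorubicin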). To be noted: H69AR viability with doxorubicin, CellTiter-Glo luminescence; at 10 µM; active compounds read high. On the technique in general: Cellular ATP, detected with luciferase, serves as a proxy for viable cell number.
Test [4] in a line: growth suppression of beta-catenin knockout HCT116, pilot screen, human colon tumor cells (AID 823;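 active means cell viability at or below a set limit in both duplicate runs, the limit being the all-compound median minus 4 SD, cut at about 23% in these data, passing the limit was not always enough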;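 further: 0% = wells killed by 20 µM Hyamine and 100% = untreated DMSO cell wells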). The following applies: CellTiter-Glo, 60 h, at 10 µM, active compounds read low.
Test [5] in a line: growth suppression of PTEN-deleted HCT116, pilot screen, cell-based, HCT116 clonal line, CellTiter-Glo (AID 824;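 active means viability at or below 27.92% in each of two runs, the all-compound median minus 4 SD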;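 further: 0% = 20 µM Hyamine control and 100% = vehicle cell control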). To be noted: 60 h, at 10 µM, active compounds read low.
Test [6] in a line: inhibitors of the yeast RAM network, pilot screen, dse1pr::URA3 reporter, 5-FOA selection (AID 869;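 active means inhibition over a set limit, the all-compound mean plus 3 SD, in both replicate runs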;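 further: 0% = DMSO wells with no growth and 100% = 10 µM 1-NA-PP1 with full growth; RAM network block rescues cells from 5-FOA so hits raise OD615 growth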). To be noted: S. cerevisiae dse1pr::URA3 5-FOA growth, OD615, 2 d; at 10 µM; active compounds read high; strain carries analog-sensitive mutant Cbk1 kinase.
Test [7] can be described thus: RAM signaling pathway blockade in yeast – S. cerevisiae, Pdr1DBD-CYC8 efflux-inhibited sensitized strain, primary screen (AID 1298).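 Further: 0% = DMSO untreated cells without growth and 100% = 10 µM 1-NA-PP1 full growth; higher means more yeast growth rescued from 5-FOA killing.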 The following applies: S. cerevisiae cbk1-as DSE1-URA3 strain, 5-FOA growth OD615, 2 d; at 50 µM; active compounds read high.

A number with no mark means an inactive call. Inconclusive results are not listed. Active and inactive are the calls of the source.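 How the source made its calls, unless noted: active means RAM network inhibition above 8.4% in each of two replicates, 3 SD over the compound average; inconclusive means above 8.4% inhibition in only one replicate; inactive means 8.4% inhibition or less in each replicate.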

A word on the viability: it is a read-out of living cells in per cent, often relative to untreated cells. As a reminder, the inhibition is the change of the read-out against control, counted positive when it falls. As for `COc1ccc(N(CC(=O)N2CCc3ccccc3C2)S(=O)(=O)c2c(C)[nH]c(=O)[nH]c2=O)cc1`, the growth inhibition in test [1] is -5.04%; in test [2], -13%. The viability increase in test [3] was -1.83%. In addition, the viability is 110% in test [4] and 99.5% in test [5]. Moreover, in test [6], the inhibition is 2.77%. For the same compound, the RAM network inhibition in test [7] was 3.41%.
For the compound `COC(=O)C1(C)Nc2ccccc2C(=O)N1c1ccccc1C` (stereo unspecified), the growth inhibition is -7.67% in test [1] and -8.55% in test [2]. Further, the viability increase in test [3] is -0.74%. Further, the figures for the viability in test [4] and in test [5] were 104% and 102%, respectively. Further, the inhibition in test [6] was 2.51%. Further, in test [7], the RAM network inhibition is 5.2%.
As to `COC(=O)c1cc(COc2ccc3c4c(c(=O)oc3c2)CCCC4)c(C)o1`, the growth inhibition in test [1] was 2.28%; in test [2] it was 5.14%. In addition, in test [3], the viability increase was -0.68%. Also, the viability in test [4] is 103%; in test [5], 100%. The inhibition in test [6] is 0.985%. Further, the RAM network inhibition in test [7] is 3.78%.
`Cc1ccc2oc(=O)c3cnn(CC(=O)Nc4ccccc4N4CCN(C)CC4)c3c2c1`: the growth inhibition in test [1] was 0.52%; in test [2], -25.3%. Further, the viability increase in test [3] is -6.16%. In addition, the figures for the viability in test [4] and in test [5] were 8.9% (active) and 6.03% (active), respectively. Moreover, in test [6], the inhibition is -0.415%. The RAM network inhibition in test [7] was -0.65%.
Consider `CC1CCCCN1S(=O)(=O)c1cccc2cccnc12` (stereo unspecified), for which the growth inhibition is 6.45% in test [1] and 16.5% in test [2]. In addition, the viability increase in test [3] is -3.21%. In addition, the viability in test [4] was 96.8%; in test [5] it was 83.7%. Moreover, the inhibition in test [6] is 0.47%. Besides, in test [7], the RAM network inhibition was 3.59%.
For the compound `CCOc1ccc(-c2nnc3n2N=C(c2ccc(OC)cc2)CS3)cc1`, the values for the growth inhibition in test [1] and in test [2] were -2.4% and -3.84%, respectively. In test [3], the viability increase is -5.29%. For the same compound, the values for the viability in test [4] and in test [5] were 84% and 82%, respectively. In addition, the inhibition in test [6] is 1.72%. Besides, in test [7], the RAM network inhibition is 5.3%.
Consider `CCc1cccc(C)c1NC(=O)CN1C(=O)c2ccccc2S1(=O)=O`, for which the growth inhibition in test [1] was -7.37%; in test [2], 1.46%. Further, the viability increase in test [3] was -0.23%. In addition, the viability in test [4] is 98.3%; in test [5], 93.2%. Also, the inhibition in test [6] was 0.955%. Also, the RAM network inhibition in test [7] is 4.79%.
As for `COc1ccc(CNC(=O)c2ccc3c(c2)N(C)C(=O)CS3=O)cc1` (stereo unspecified), the figures for the growth inhibition in test [1] and in test [2] were -1% and 7.29%, respectively. For the same compound, the viability increase in test [3] was 1.48%. The figures for the viability in test [4] and in test [5] were 103% and 97.3%, respectively. Moreover, the inhibition in test [6] is 1.41%. Besides, the RAM network inhibition in test [7] is 2.04%.
Regarding `CC1CC(C)CN(CCCNC(=O)Cc2c(C(=O)O)[nH]c3ccccc23)C1` (stereo unspecified), the growth inhibition in test [1] was -11.5%; in test [2] it was -13.5%. In test [3], the viability increase is -0.1%. Moreover, the viability is 103% in test [4] and 99.6% in test [5]. Also, the inhibition in test [6] was 0.68%. Besides, the RAM network inhibition in test [7] is 1.78%.
Turning to `COc1ccc(S(=O)(=O)N2CCN(C)CC2)cc1C`, the growth inhibition in test [1] was -15.1%; in test [2] it was -4%. Besides, in test [3], the viability increase was 1.37%. For the same compound, the viability in test [4] is 88.4%; in test [5], 92.1%. Besides, the inhibition in test [6] is 3.29%. Besides, the RAM network inhibition in test [7] is 3.02%.
Turning to `Cc1ccc2nc(-c3ccccc3)cc(C(=O)O)c2c1`, the growth inhibition is -9.89% in test [1] and 8.96% in test [2]. For the same compound, in test [3], the viability increase is -2.12%. For the same compound, the viability in test [4] was 95.3%; in test [5], 87.8%. Also, in test [6], the inhibition is 1.46%. Besides, the RAM network inhibition in test [7] is 3.9%.
For the compound `O=C(COc1ccccc1)NCc1nnc(SCC(=O)Nc2nccs2)n1-c1ccccc1`, the growth inhibition was -10.1% in test [1] and -4.89% in test [2]. In test [3], the viability increase was -1.46%. Further, the viability in test [4] and in test [5] was 101% in each case. Further, the inhibition in test [6] is 2.13%. In addition, the RAM network inhibition in test [7] is 4.48%.
Regarding `COCCNC(=O)c1cc(-c2ccccc2OC)on1`, the growth inhibition in test [1] was 5.14%; in test [2], 11.4%. Also, in test [3], the viability increase is -5.78%. Further, the viability is 62.3% in test [4] and 55.5% in test [5]. Moreover, the inhibition in test [6] is -0.05%. Further, the RAM network inhibition in test [7] was 2.09%.
As for `COc1cc(OC)cc(C(=O)Nc2cccc(NC(C)=O)c2)c1`, the growth inhibition in test [1] is -2.19%; in test [2], -3.84%. In test [3], the viability increase is -2.31%. In addition, the viability in test [4] was 111%; in test [5], 108%. In addition, in test [6], the inhibition was 2.15%. Besides, the RAM network inhibition in test [7] is 2.04%.
Take `CCN1CCN(c2cc(=O)n(C3CCCCC3)c(=O)[nH]2)CC1`: the growth inhibition is -13.3% in test [1] and -10.1% in test [2]. In addition, in test [3], the viability increase is 0.11%. For the same compound, the viability is 104% in test [4] and 102% in test [5]. The inhibition in test [6] is 1.2%. Further, the RAM network inhibition in test [7] is 2.53%.
Consider `C=CCN1C(=O)c2oc3ccccc3c(=O)c2C1c1ccc(O)c(OC)c1` (stereo unspecified), for which the growth inhibition in test [1] is 3.61%; in test [2], 3.18%. The viability increase in test [3] was -2.61%. For the same compound, the values for the viability in test [4] and in test [5] were 101% and 95.4%, respectively. Besides, the inhibition in test [6] is 2.72%. Moreover, the RAM network inhibition in test [7] is 5.67%.
In the case of `Brc1cccc(-c2nnc(SCc3ccon3)n2-c2ccccc2)c1`, the results for the growth inhibition in test [1] and in test [2] were -5.09% and 3.47%, respectively. Besides, the viability increase in test [3] is -5.94%. Besides, the viability in test [4] is 92.3%; in test [5], 78.7%. The inhibition in test [6] was 1.46%. The RAM network inhibition in test [7] was 0.07%.
Consider `Cc1ccc(C2CC(=O)NC(SCc3ccccc3)=C2C#N)o1` (stereo unspecified), for which the growth inhibition in test [1] is -12.6%; in test [2] it was -9.71%. For the same compound, the viability increase in test [3] is -3.75%. Besides, the viability in test [4] is 85.7%; in test [5], 104%. Further, the inhibition in test [6] is -0.825%. In test [7], the RAM network inhibition is 0.58%.

The values above are taken from PubChem BioAssay.
